The results in this text go back to PubChem BioAssay.

Structures are written as SMILES. The source made the active and inactive calls.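 How the source made its calls, unless noted: active means fluorescence slope after compound addition differing from the mean of all tested samples at 99.7% confidence, mostly higher but some lower; inactive means the rest.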

Experiment [1] can be described thus: inhibitors of TNFa-induced NFkB p65 translocation, primary screen, imaging, HUVEC, MLSMR starter and 10KST1 sets (AID 438;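 active means inhibition above 20% together with a positive visual image hit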;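 further: compound added about 3h40 before a 20 min TNFalpha stimulation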;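 on inhibition: signal is the nuclear over cytoplasmic p65 intensity ratio per well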). The following applies: HUVEC TNFa-induced p65 nuclear translocation; cell count: measured here: nuclei count (cytotoxicity indicator), at 2.08 µM; inhibition: at 2 µM, stronger effect = higher value, 0% TNFa-plus-vehicle, 100% no-TNFa wells.
Experiment [2] is described as follows: inhibitors of E-selectin induction by TNFa, primary screen, imaging, HUVEC, immunofluorescence, MLSMR starter and 10KST1 sets (AID 487;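 active means visually confirmed hit in the image check and inhibition above 20%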;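 on inhibition: signal is fraction of cell area covered by stained E-selectin grains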;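 on nuclei count: 100% = median nuclei count of all wells on the same plate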). The following applies: HUVEC TNFalpha-induced E-selectin immunofluorescence imaging, at 2 µM; inhibition: stronger effect = higher value; nuclei count: measured here: cell number, toxicity.
Experiment [3] is described as follows: DUSP6 inhibitors restoring Erk phosphorylation by chemical complementation, primary imaging in DUSP6-transfected HeLa (AID 609;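 active means compounds giving at least 50% inhibition in the cell-based MKP-3 phosphatase rescue imaging test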;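 on inhibition: phospho-Erk level distribution per well compared with pooled transfected vehicle control wells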). The following applies: HeLa MKP-3 transfected, phospho-Erk imaging KS statistic, at 10 µM, cells stimulated with TPA for 15 min.
The target of experiment [4] is Dual specificity protein phosphatase 6 (Homo sapiens) (UniProt Q16828). The experiment is described as above. The following applies: HeLa MKP-3 transfected, phospho-Erk imaging KS statistic; at 10 µM; stronger effect = higher value; cells stimulated with TPA for 15 min.
Dual specificity protein phosphatase 6 (Homo sapiens), sequence (Q16828 whole entry, looked up): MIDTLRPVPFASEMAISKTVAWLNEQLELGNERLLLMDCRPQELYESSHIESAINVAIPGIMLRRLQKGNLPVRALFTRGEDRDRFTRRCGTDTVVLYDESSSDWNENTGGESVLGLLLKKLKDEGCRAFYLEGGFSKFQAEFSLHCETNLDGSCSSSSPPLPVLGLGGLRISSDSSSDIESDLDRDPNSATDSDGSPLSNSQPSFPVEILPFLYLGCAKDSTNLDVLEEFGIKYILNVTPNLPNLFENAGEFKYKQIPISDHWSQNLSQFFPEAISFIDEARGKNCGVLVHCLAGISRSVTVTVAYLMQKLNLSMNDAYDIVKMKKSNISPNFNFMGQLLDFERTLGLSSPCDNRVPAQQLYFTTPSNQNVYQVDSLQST
The target in experiment [5] is Voltage-gated potassium channel subunit beta-2 (Rattus norvegicus) (UniProt P62483). The experiment can be described thus: KvBeta enzyme negative modulators, primary screen, biochemical, NADPH fluorescence (AID 622;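 active means fluorescence slope higher than the sample average by over 3 SD, cut at about -0.22 in these data, passing the limit was not always enough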;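 further: slope of raw intensity against log time taken from 70 to 1610 s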). The following applies: recombinant KvBeta, 4-cyanobenzaldehyde reduction, at 10 µM, stronger effect = higher value.
Voltage-gated potassium channel subunit beta-2 (Rattus norvegicus), sequence (P62483 whole entry, looked up): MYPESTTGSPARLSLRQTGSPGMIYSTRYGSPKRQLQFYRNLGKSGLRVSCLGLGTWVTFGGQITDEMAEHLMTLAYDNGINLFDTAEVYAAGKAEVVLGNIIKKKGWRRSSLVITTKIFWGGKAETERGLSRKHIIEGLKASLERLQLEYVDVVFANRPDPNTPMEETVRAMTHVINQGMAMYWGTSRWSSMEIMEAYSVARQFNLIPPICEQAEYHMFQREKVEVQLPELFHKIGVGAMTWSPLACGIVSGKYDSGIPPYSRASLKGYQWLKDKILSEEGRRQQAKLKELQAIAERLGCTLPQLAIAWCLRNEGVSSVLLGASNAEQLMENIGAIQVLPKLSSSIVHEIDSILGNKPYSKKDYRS
The target is the same in experiment [6]. The experiment can be described thus: KvBeta positive modulators, primary screen, biochemical, NADPH fluorescence (AID 623;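 active means NADPH fluorescence slope more negative than the mean of all samples by about 3 SD, 99.7% confidence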;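 further: fluorescence intensity change per second fitted from 20 to 320 s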). The following applies: Recombinant KvBeta, NADPH fluorescence decrease slope, 10 min; at 10 µM; stronger effect = lower value.
In experiment [7] the target is Muscarinic acetylcholine receptor M4 (Homo sapiens) (UniProt P08173). Put plainly: compounds altering M4/GIRK thallium flux, either direction, primary screen, M4 allosteric agonist project, cell-based, HEK293 M4/GIRK, BTC-AM (AID 625).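 Further: thallium influx through GIRK channels coupled to M4 in HEK293 cells with BTC-AM dye.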 Particulars: at 10 µM, actives lie on both sides. In a few lines: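 Material: HEK293 cells with M4 receptor and GIRK channels; Times: cells overnight at 37 °C, BTC-AM loading 1 h, reads 2 min total; Technique: kinetic BTC-AM fluorescence sampled at 1 Hz, 10 s pre-addition baseline; Read-out basis: slope over 15–24 s of trace normalized to starting intensity; Controls: carbachol positive, DMSO negative.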
Muscarinic acetylcholine receptor M4 (Homo sapiens), sequence (P08173 whole entry, looked up): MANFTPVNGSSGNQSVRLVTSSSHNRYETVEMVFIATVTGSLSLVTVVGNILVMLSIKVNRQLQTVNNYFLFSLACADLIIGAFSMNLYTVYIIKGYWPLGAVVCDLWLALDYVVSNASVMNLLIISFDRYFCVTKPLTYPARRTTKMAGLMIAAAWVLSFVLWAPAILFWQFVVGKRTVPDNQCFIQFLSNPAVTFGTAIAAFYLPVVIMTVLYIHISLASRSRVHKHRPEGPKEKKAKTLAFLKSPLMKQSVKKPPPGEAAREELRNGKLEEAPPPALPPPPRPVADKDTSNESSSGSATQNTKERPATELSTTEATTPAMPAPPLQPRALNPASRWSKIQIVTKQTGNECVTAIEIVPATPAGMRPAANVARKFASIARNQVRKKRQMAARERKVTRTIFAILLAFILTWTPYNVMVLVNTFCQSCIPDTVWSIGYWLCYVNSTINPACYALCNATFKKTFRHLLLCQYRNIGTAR

Experiment [8] in a line: inhibitors of larval lipid processing in zebrafish, primary screen, whole organism, PED6 fluorescence, gall bladder and intestine (AID 686;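 active means a full or partial loss of lipid-probe fluorescence in the fish gall bladder, intestine or both, judged by eye; inactive means no fluorescence loss, or compound toxic to the fish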;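 further: larvae 5 to 7 days old with five fish per well; signal comes from phospholipase A2 cleavage of quenched PED6 carried via bile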). Particulars: Zebrafish larvae PED6 lipid processing, fluorescence scoring; screened at 20 µM (by protocol). In a few lines: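 Incubation: overnight exposure of larvae to compound plus PED6 / Test system: live zebrafish larvae aged 5-7 days, whole organism / Amount: 5 larvae per well / Read-out basis: visual per-well fluorescence inhibition score / Signal: visual fluorescence microscopy scoring of gall bladder, gut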

Experiment [9] is described as follows: inhibitors of Chlamydomonas gravitaxis, primary screen, whole organism, Chlamydomonas reinhardtii, WT vs cilia-less mutant, absorbance, 96-well (AID 463189;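 active means inhibition at or above 50% relative to wild type and mutant plate controls; inactive means inhibition below 50%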;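 further: 0% = wild type cc124 cells in DMSO and 100% = ciliumless bld1 mutant cells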). The following applies: OD600 absorbance, 2 days, at 10 µM, stronger effect = higher value.
Setting [10] is: measured here: cell density z-score.
The mark [11] stands for this setting: measured here: nuclear c-Myc green intensity z-score.
Setting [12] is: measured here: nuclear pErk red intensity z-score, stronger effect = higher value.

For `Cc1ccccc1N1C(=O)C2ON(c3ccccc3)C(c3cccnc3)C2C1=O` (stereo unspecified), the cell count in experiment [1] was found to be 541. In addition, the inhibition in experiment [1] was -7% (inactive); in experiment [2], 20.1% (inactive); in [4], 7.7% (inactive); in experiment [9], -7.8% (inactive). The nuclei count in experiment [2] was found to be 88.7%. Moreover, the z-score was 1.39 in experiment [3] (setting [10]), 0.945 in experiment [3] (setting [11]) and -1.38 in experiment [3] (setting [12]). Moreover, the figures for the fluorescence slope in experiment [5] and in experiment [7] were -0.502 (inactive) and 0.00555 (inactive), respectively. Moreover, the NADPH fluorescence slope in experiment [6] was -4.4e-05 (inactive). The compound was called inactive in experiment [8].
As to `O=C(O)C(O)c1ccco1` (stereo unspecified), the cell count in [1] came out at 365. For the same compound, the inhibition in [1] was -6.1% (inactive); in experiment [2], -95% (inactive); in experiment [4] it was -4.59% (inactive); in experiment [9], -5.52% (inactive). The same compound yielded a nuclei count in [2] of 150%. Besides, the z-score in experiment [3] (setting [10]) is 0.761; in experiment [3] (setting [11]) it was 0.00341; in experiment [3] (setting [12]), -0.65. The fluorescence slope in experiment [5] is -0.43 (inactive); in experiment [7], 0.00449 (inactive). For the same compound, the NADPH fluorescence slope in experiment [6] is -9.9e-05 (inactive). Also, in experiment [8], the outcome was inactive.
As to `Cn1c(=O)c2c(nc(NCc3ccc4c(c3)OCO4)n2Cc2ccccc2Cl)n(C)c1=O`, the cell count in [1] worked out at 634. In addition, the inhibition is -6% (inactive) in experiment [1], -29.1% (inactive) in [2], -2.09% (inactive) in [4] and -8.68% (inactive) in experiment [9]. This compound also displayed a nuclei count in [2] of 104%. Also, the figures for the z-score in experiment [3] (setting [10]), in experiment [3] (setting [11]) and in [3] (setting [12]) were 0.0435, 2.04 and 0.82, respectively. Besides, the fluorescence slope is -0.41 (inactive) in [5] and 0.00449 (inactive) in experiment [7]. The NADPH fluorescence slope in experiment [6] is -9.6e-06 (inactive). The compound was classed as inactive in [8].
For `FC(F)(F)c1cccc(-n2cccc2/C=N/n2cnnc2)c1`, the cell count in [1] was 415. For the same compound, the inhibition in experiment [1] is -3.1% (inactive); in experiment [2], 39.9% (inactive); in experiment [4], -0.608% (inactive); in [9], 13.6% (inactive). The same compound gave a nuclei count in [2] of 140%. Besides, the z-score was -1.39 in experiment [3] (setting [10]), 0.953 in experiment [3] (setting [11]) and 1.88 in [3] (setting [12]). Further, the values for the fluorescence slope in experiment [5] and in experiment [7] were -0.438 (inactive) and 0.00494 (inactive), respectively. In experiment [6], the NADPH fluorescence slope is -0.00012 (inactive). For the same compound, the outcome in experiment [8] was inactive.
On to `CC1(C)Cc2c(C#N)c(N3CCN(C(=O)c4ccccc4)CC3)nc(-c3ccco3)c2CS1`, for which, in experiment [1], the cell count was 640. The inhibition is -9% (inactive) in experiment [1], -74.3% (inactive) in experiment [2], 19.1% (inactive) in experiment [4] and 7.79% (inactive) in [9]. The nuclei count in experiment [2] turned out to be 156%. Further, the z-score is 0.833 in [3] (setting [10]), 0.824 in [3] (setting [11]) and -0.638 in experiment [3] (setting [12]). Further, the fluorescence slope in [5] was -0.401 (inactive); in [7] it was 0.0059 (inactive). Besides, the NADPH fluorescence slope in experiment [6] is -2.5e-05 (inactive). In [8], the compound was classed as inactive.
On to `Nc1nnnn1N=C1CCCCC1`, for which the cell count in experiment [1] is 662. For the same compound, the inhibition in experiment [1] was -3.4% (inactive); in [2], -120% (inactive); in [4], -2.29% (inactive); in [9] it was 2.87% (inactive). This compound also showed a nuclei count in [2] of 170%. Moreover, the values for the z-score in experiment [3] (setting [10]), in experiment [3] (setting [11]) and in experiment [3] (setting [12]) were 0.907, -0.604 and -0.484, respectively. The values for the fluorescence slope in experiment [5] and in [7] were -0.493 (inactive) and 0.00643 (inactive), respectively. Also, in experiment [6], the NADPH fluorescence slope was -3.7e-05 (inactive). In addition, in experiment [8], the compound was classed as inactive.
For the compound `O=C(C/C(=N/O)c1ccccc1O)C(F)F`, in [1], the cell count was 454. Besides, the inhibition in [1] was -0.6% (inactive); in [2], -48.8% (inactive); in experiment [4], 9.37% (inactive); in experiment [9], -1.93% (inactive). The compound also showed a nuclei count in experiment [2] of 164%. Moreover, the z-score was -0.709 in [3] (setting [10]), 1.7 in [3] (setting [11]) and 1.49 in experiment [3] (setting [12]). Also, the fluorescence slope is -0.451 (inactive) in experiment [5] and 0.0043 (inactive) in [7]. Moreover, the NADPH fluorescence slope in [6] was -2.7e-05 (inactive). Also, the result in experiment [8] was inactive.
